# Assay outcomes from PubChem.
# SDO1 yeast rescue = sdo1-depleted yeast growth rescue; S. cerevisiae sdo1-depleted JHY4D growth rescue, OD600 30 h; hits give high values; pdr5 snq2 efflux-pump mutant strain; z-score at 10 µM; 0.21% of 140,000 active;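 active = z-score above 3 at both the 24 hr and the 30 hr optical density reads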;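 also: z-score against mean and SD of all compound wells on the same plate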
# MRP-1 activ = activates MRP-1; H69AR cells + doxorubicin, viability rescue, CellTiter-Glo; viability increase, % at 10 µM; 0.61% of 140,000 active;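 active = viability gain under doxorubicin at or above a set limit, the compound median plus 3 SD, cut at about 4.7% in these data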;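 also: MRP-1 overexpressing cells given doxorubicin 25 µM after compound pretreatment; 18-22 h compound pretreatment then 72 h with doxorubicin before readout; 0% = doxorubicin-only wells and 100% = vehicle-treated cells without doxorubicin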
# Phagocytosis inh = macrophage phagocytosis inhibition; J774A.1 macrophage IgG-bead phagocytosis, imaging; inhibition, % at 5 µM; AID 1029; 0.07% of 110,000 active;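 active = inhibition above the mean of the plate negative controls plus 5 SD, cut at about 13% in these data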;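 also: phagocytic index as fraction of beads internalized from green versus red external bead signal; plate controls were DMSO negative control for no effect and cytochalasin-D positive control for full effect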
# MRP reversal = compounds reversing MRP-mediated drug resistance; 0.04% of 85,000 active; AID 602; differential viability (reversal), % at 10 µM; H69AR cells + 2 uM doxorubicin, CellTiter-Glo, 72 h;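 active = viability drop by adding the cancer drug above about 55%, with treated viability meeting a 40% cutoff, limit read from the data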;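 also: viability without doxorubicin minus viability with 2 µM doxorubicin for each compound; larger differential means the compound sensitizes cells more to doxorubicin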
# Yeast growth inh = yeast BB579 growth reduction in restrictive medium; S. cerevisiae BB579 growth, OD615, 48 h; inhibition, % at 10 µM; 0.51% of 140,000 active; AID 804;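 active = inhibition above a set limit, 3 SD over the mean compound inhibition, cut at about 44% in these data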
#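 test system = yeast BB579 (DeaD) | buffer or medium = restrictive CSMM-D medium | doses = single compound dose of 10 µM, 0.25% DMSO final | times = 4 h preincubation and 48 h exposure at 30 °C | technique = culture absorbance at 615 nm | benchmarks = amphotericin B 10 µg/mL, positive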
# Yeast lifespan up = yeast lifespan extension. S. cerevisiae growth with nicotinamide, OD615; deaD strain in restrictive glucose medium. inhibition of the nicotinamide effect, % at 10 µM. 0.68% of 130,000 active. AID 775;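 active = inhibition above a set limit, placed 3 SD over the median of all compounds, cut at about 26% in these data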;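 also: 0% = nicotinamide-treated wells and 100% = cells grown without nicotinamide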
#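 Test system: DeaD-strain S. cerevisiae / Buffer or medium: restrictive glucose medium / Also added: nicotinamide 1.5 mM / Doses: one concentration, 10 µM, DMSO 0.25% / Schedule: 48 h at 30 °C / Signal: OD615 measurement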
# * = called active by the depositor; nt = no result given; [ ] = remark or other dose. Compounds with a hit are over-represented: about 2.1% of the library has one in this group of screens.
SMILES,SDO1 yeast rescue,MRP-1 activ,Phagocytosis inh,MRP reversal,Yeast growth inh,Yeast lifespan up
Cc1cc(C(=O)CN2C(=O)NC3(CCCc4sccc43)C2=O)c(C)n1-c1ccccc1 (configuration not stated),-0.49,4.8*,3,nt,-49,5
CCOc1ccc(NC(=O)CCNS(=O)(=O)c2ccc(Br)s2)cc1,-0.08,0,nt,10,-22,3
CC1(C)CC2CC(C)(CN2C(=S)NC(=O)c2ccccc2Cl)C1 (configuration not stated),-1.3,-2,-9,nt,-37,29*
Cc1cc(NC(=O)c2ccco2)ncc1NC(=O)CCc1ccccc1,1.1,-2,0,3,-51,-9
Cc1cccc(NC(=O)COC(=O)Cc2c[nH]c3ccccc23)c1C,-0.59,-3,-2,nt,-52,-2
O=C(C(Cc1ccccc1)N1C(=O)c2ccccc2C1=O)N1c2ccccc2CCc2ccccc21 (configuration not stated),-0.74,2,-10,nt,-6,8
O=C(COc1ccc(Br)cc1)c1ccc2c(c1)CCCC2,-0.19,5.1*,nt,nt,-48,-2
O=S(=O)(NCC1CCCO1)c1ccc(Br)s1 (configuration not stated),0.98,-2,4,5,-21,-3
O=C(Nc1ccccc1-c1nnc(SCc2ccc(Cl)cc2)o1)c1ccccc1,0.48,3,0,nt,-54,6
CCOP(=O)(OCC)C(NC(=O)Nc1cccc(Cl)c1)C(N)=O (configuration not stated),0.32,1,-9,nt,6,0
CCCC(=Nc1ccc(N)cc1)C1=C(O)C(C(=O)OC)C(C)(C)CC1=O (configuration not stated),0.59,-2,-2,-11,-4,44*
O=C(CN1C(=O)/C(=C/c2ccccc2)SC1=S)Nc1ncc(Cc2ccccc2)s1,-1.6,5.3*,0,nt,-33,1
O=C(/C=C\c1ccc(-c2ccccc2)o1)c1ccccc1,-1.5,-5,-7,nt,-41,15
N#Cc1nc(COc2ccc(Br)cc2)oc1NCCN1CCOCC1,-0.42,7.7*,-2,nt,11,-4
CCCCCCn1c(O)c(/C=C2\C=NN=C2c2ccccc2)sc1=S,0.43,5.3*,3,nt,-8,-2
COc1ccc(-c2cc(C(=O)N3CCN(c4ncccn4)CC3)c3ccccc3n2)c(OC)c1,-1.3,-4,-2,nt,59*,-5
CCOc1ccccc1N1CCN(c2nc3ccccc3nc2C(C#N)C(=O)OC(C)C)CC1 (configuration not stated),nt,nt,nt,2,nt,nt
C=CCn1c(SCC(=O)N2CCN(c3ccc(F)cc3)CC2)nnc1-c1ccco1,0.3,-3,0,4,-36,-7
C=C1C(=O)C=C2CN(C(=O)c3ccccc3)[C@@](Cc3ccc(F)cc3)(C(=O)OC)[C@@H]12,-1.4,-5,nt,nt,-15,43*
Cc1cc(C)c(NC(=O)C(C)Sc2nc3ccc(N4C(=O)c5ccccc5C4=O)cc3s2)c(C)c1 (configuration not stated),0.08,-1,0,nt,-37,-6
CCOc1ccccc1N(CC(=O)O)S(=O)(=O)c1ccccc1,0.57,4.8*,2,-5,17,-3
Cc1cc(N/N=C/c2ccc(O)cc2O)nc(-c2ccccc2O)n1,-1.3,3,-8,nt,-36,0
CCCS(=O)(=O)c1nnnn1-c1cccc(OC)c1,-1.7,-3,0,1,96*,-19
CCOC(=O)c1cc(NC(=O)Nc2ccccc2OC)c(C)nc1C,1.2,-1,0,-4,-47,-8
Cc1ccc2[nH]c(=O)c(-c3nc4ccccn4c3NCc3ccco3)cc2c1,-0.62,-7,-1,8,-31,-12
SMILES,SDO1 yeast rescue,MRP-1 activ,Phagocytosis inh,MRP reversal,Yeast growth inh,Yeast lifespan up
COc1ccc(C(=O)N(CN2CCCC2=O)c2ccccc2OC)cc1OC,-0.21,-1,0,nt,-38,-5
C=CCN(C(=O)Nc1ccc(Cl)cc1)C1CC(=O)N(c2ccc(OC)cc2)C1=O (configuration not stated),-0.6,6.6*,0,1,-26,-7
O=C1c2cccc(OCc3ccc(F)cc3)c2CCN1Cc1ccc(F)cc1,-0.59,5.6*,-4,nt,-30,-1
CCCCc1nnc(NC(=O)CSc2nc(=O)cc(N)n2-c2ccccc2)s1,0.95,3,nt,-4,-45,-2
CC1CN(c2nc3c(c(=O)n(Cc4ccc(Cl)c(Cl)c4)c(=O)n3C)n2C)CC(C)O1 (configuration not stated),-1.1,-3,0,15,-21,-12
CCOC(=O)Cc1csc(NC(=O)c2c(O)c3ccccc3n(CC(C)C)c2=O)n1,-2.4,-3,-1,-22,-105,69*
O=C(Oc1ccc(=O)n(-c2ccccc2)n1)c1cccc(Cl)c1,0.66,0,nt,nt,-48,13
O=C(NNC1=C(C(=O)C(F)(F)F)CCC1)c1cccc(Cl)c1,0.31,6.5*,-3,-23,-6,4
N#C/C(=C\c1ccc(OC(=O)c2ccccn2)cc1)C(N)=O,1.3,-2,-3,nt,-23,3
COc1cccc(C2=NOC(C(=O)NCc3cccs3)C2)c1 (configuration not stated),0.3,-5,2,-37,-17,-6
CCC1SC2=NC(C)=C(C(=O)OC)C(c3ccc(C(=O)OC)cc3)N2C1=O (configuration not stated),-0.95,4.9*,-2,9,-24,-2
CCc1nnc(NC(=O)c2ccc(S(=O)(=O)NCC(C)C)cc2)s1,-0.55,9.6*,-1,nt,-58,-5
CC(C)(C)c1ccc(C(=O)NC(=S)NNC(=O)c2cccs2)cc1,-1.4,-5,-4,nt,67*,-5
CCc1c(C)nc(Nc2nc(C)c3ccc(OC)cc3n2)[nH]c1=O,-2.3,-3,0,-7,13,-9
CC(C)CN=C(NS(=O)(=O)c1ccccc1)C(Cl)(Cl)Cl,-1.9,-6,-3,nt,-27,44*
COc1cc(NC(=O)CSc2nccc(C)n2)c(C(=O)O)cc1OC,-0.25,-1,-2,-17,-27,-2
CC(C)(C)c1cc(NCCCn2ccnc2)n2ncc(-c3ccc(Cl)cc3)c2n1,-2.4,-7,nt,-18,86*,-24
O=c1[nH]c(Nc2ccccc2)cc2ccccc12,-0.9,-1,nt,-3,48*,-19
CC(C)c1ccc(C(=O)CSc2ncn[nH]2)cc1,-0.8,6.6*,-2,22,-4,-4
COC(=O)Nc1cc(C(F)(F)F)ccc1N1CCN(c2ccccc2)CC1,0.51,1,90*,-3,-24,-2
O=C(CSc1cccc[n+]1[O-])c1cc2ccccc2o1,1.1,-1,0,-33,99*,-10
CCn1ccc(C(=O)Nc2ccc(S(=O)(=O)Nc3ccccc3OC)cc2)n1,-1.4,0,1,15,-58,67*
COC(=O)c1sc2ccccc2c1-n1cccc1C(=O)C(=O)Nc1ccc(C)cc1,-1.8,0,nt,nt,-54,38*
O=C(NC1CCCCCC1)c1ccccc1-c1ccccc1,0.06,-2,2,nt,-29,8
